Measured values gathered from unrelated publications.
Protocols differ between the studies behind these lines. pEC50, pIC50, pKd, pKi: −log10 of the molar value.
Gpr84: G-protein coupled receptor 84 (Gpr84, Mus musculus, UniProt Q8CIM5)
MDH2: Malate dehydrogenase, mitochondrial (MDH2, Sus scrofa, UniProt P00346)

CC(C)C[C@H](NC(=O)[C@@H](N)CCCNC(=N)N)C(=O)N[C@@H](Cc1ccc(O)cc1)C(=O)N[C@@H](Cc1ccc(O)cc1)C(=O)N[C@@H](Cc1ccccc1)C(=O)N[C@@H](Cc1c[nH]c2ccccc12)C(=O)N[C@@H](CC(=O)O)C(=O)O
pKi (DNA dC->dU-editing enzyme APOBEC-3G (APOBEC3G, Homo sapiens, UniProt Q9HC16); enzyme activity, inhibitor): ~6.19

CCCN1CCN(c2ccc(-c3cncc(Cl)c3N3CCC4(CCNC4=O)CC3)cc2)CC1
pKd (Cyclin-dependent kinase 1 (CDK1, Homo sapiens, UniProt P06493); cell-free assay; lysate): 4.72

CCCCCCCCNc1cc(=O)[nH]c(=O)[nH]1
pEC50 (Gpr84; cAMP, agonist): 7.18

Cc1cc2nc3c(=O)[nH]c(=O)nc-3n(C[C@H](O)[C@H](O)[C@H](O)COP(=O)(O)OP(=O)(O)OC[C@H]3O[C@@H](n4cnc5c(N)ncnc54)[C@H](O)[C@@H]3O)c2cc1C
pKd (Ataxin-2 (Homo sapiens, UniProt Q99700); binding; lysate): 7.66

O=S(=O)(Nc1ccc(-c2nc3cc(NS(=O)(=O)c4ccccc4)ccc3o2)cc1)c1ccccc1
pIC50 (MDH2; enzyme activity, inhibitor): < 4.20

Cc1cnc(-c2ccc(-c3ccc(NC(=O)Nc4c(F)cc(F)cc4F)cc3F)c3c2C(=O)NC3)[nH]1
pKd (NT-3 growth factor receptor (NTRK3, Homo sapiens, UniProt Q16288); binding, competition with immobilised ligand): 9.05

CC(=O)N[C@@H](Cc1ccccc1)C(=O)N1CCC[C@H]1C(=O)N1CCC[C@H]1C(=O)N1CCC[C@H]1C(=O)N1CCC[C@H]1C(=O)O
pKd (Protein enabled homolog (ENAH, UniProt Q8N8S7); binding, fluorescence): 3.30

CCCCCCCCCCCCCCCC(=O)OC[C@H](COP(=O)(O)OC1[C@H](O)[C@H](O)C(OP(=O)(O)O)[C@H](O)[C@H]1O)OC(=O)CCCCCCCCCCCCCCC (some centres unmarked)
pKd (Proto-oncogene tyrosine-protein kinase Src (SRC, Homo sapiens, UniProt P12931); binding, fluorescence): 4.59

CNC(=O)c1cc2c(Oc3ccc(NC(=O)C4(C(=O)Nc5ccc(F)cc5)CC4)cc3)ccnc2cc1OC
pIC50 (Tyrosine-protein kinase Mer (MERTK, Homo sapiens, UniProt Q12866); enzyme activity, inhibitor, radiometric): 9.05

COc1ccc(S(=O)(=O)Nc2ccc3oc(-c4ccc(NS(=O)(=O)c5cc(Br)ccc5OC)cc4)nc3c2)cc1
pIC50 (MDH2; enzyme activity, inhibitor): < 4.20

CCCCCCCCCC(=O)O
pEC50 (Gpr84; cAMP, agonist): < 5.00

CC(C)(C)n1nc(-c2cnc3cc(OC4CC4)ccc3c2)c(C(N)=O)c1N
pIC50 (Calcium/calmodulin-dependent protein kinase kinase 2 (CAMKK2, Homo sapiens, UniProt Q96RR4); cell-free assay): < 5.00

O=C(Nc1ccc(Sc2nc3ccccc3s2)cc1)c1cccc(Br)c1O
pIC50 (MDH2; enzyme activity, inhibitor): < 4.20

CC(=O)N[C@@H](CCCNC(=N)N)C(=O)NCCOCCOCC(=O)N[C@H](CC(=O)O)C(=O)N1CCC[C@H]1B(O)O
pKi (Dipeptidyl peptidase 4 (DPP4, Homo sapiens, UniProt P27487); enzyme activity, inhibitor, fluorescence): 5.15
